We go through seven molecules from ChEMBL document CHEMBL1138558, “Synthesis of some new 1,2,4-triazoles, their Mannich and Schiff bases and evaluation of their antimicrobial activities” (2009).

Common to all, as to assay type: functional
Assay [1] concerns Enterococcus faecalis. The assay is described as follows: Antimicrobial activity against Enterococcus faecalis ATCC 29212 at 10 ug after 18 hrs by agar-well diffusion method. Conditions: ATCC 29212, 18 h, read-out: IZ.
Assay [2] has as its system Pseudomonas aeruginosa. The assay is described as follows: Antimicrobial activity against Pseudomonas aeruginosa ATCC 27853 at 10 ug after 18 hrs by agar-well diffusion method. Particulars: ATCC 27853, 18 h, read-out: IZ.
The test system of assay [3] is Yersinia pseudotuberculosis. The assay can be described thus: Antimicrobial activity against Yersinia pseudotuberculosis ATCC 911 at 10 ug after 18 hrs by agar-well diffusion method. Conditions: ATCC 911, 18 h, read-out: IZ. The essentials: (§1)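 Bacteria suspended in Mueller Hinton broth at about 10⁶ cfu/mL, flood-inoculated onto Mueller Hinton agar and dried. Test substance placed into 5-mm wells bored with a sterile cork-borer. Incubation 18 h at 35 °C, then the inhibition zone around each well measured.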

For assay [4], the system named is Escherichia coli. The assay can be described thus: Antimicrobial activity against Escherichia coli ATCC 25922 at 10 ug after 18 hrs by agar-well diffusion method. Particulars: ATCC 25922, 18 h, read-out: IZ. The essentials:
as §1

Assay [5] relates to Staphylococcus aureus. The assay is described as follows: Antimicrobial activity against Staphylococcus aureus ATCC 25923 at 10 ug after 18 hrs by agar-well diffusion method. Particulars: ATCC 25923, 18 h, read-out: IZ.
In assay [6] the test system is Bacillus cereus. The assay can be described thus: Antimicrobial activity against Bacillus cereus 702 Roma at 10 ug after 18 hrs by agar-well diffusion method. Particulars: read-out: IZ.
Assay [7] concerns Candida albicans. The assay is described as follows: Antimicrobial activity against Candida albicans ATCC 60193 at 5 ug after 18 hrs by agar-well diffusion method. Particulars: ATCC 60193, 18 h, read-out: IZ. The essentials: (§2)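 Yeast suspended in Mueller Hinton broth and diluted to about 10⁶ cfu/mL, then flood-inoculated onto Sabouraud Dextrose Agar and dried. 5-mm wells cut with a sterile cork-borer and filled with test substance. Plates incubated 18 h at 35 °C. Read-out is the zone of inhibition.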

In assay [8] the test system is Candida tropicalis. The assay can be described thus: Antimicrobial activity against Candida tropicalis ATCC 13803 at 5 ug after 18 hrs by agar-well diffusion method. Conditions: ATCC 13803, 18 h, read-out: IZ. Summed up:
as §2

Assay [9] relates to Candida albicans. The assay is described as follows: Antimicrobial activity against Candida albicans ATCC 60193 at 10 mg/mL after 18 hrs by agar-well diffusion method. The essentials:
(§3)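 Candida cultures were suspended in Mueller Hinton broth at about 10⁶ cfu/mL, flood-inoculated onto Sabouraud dextrose agar and dried. Test solution was loaded into 5-mm wells bored in the agar. Plates were incubated 18 h at 35 °C, and activity was scored as the inhibition zone around each well.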

For assay [10], the system named is Enterococcus faecalis. The assay can be described thus: Antimicrobial activity against Enterococcus faecalis ATCC 29212 at 10 mg/mL after 18 hrs by agar-well diffusion method. Summed up: (§4)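 Agar-well diffusion: each bacterium suspended in Mueller Hinton broth at about 10⁶ cfu/mL, flood-inoculated onto Mueller Hinton agar and dried. 5-mm wells were cut with a sterile cork-borer and filled with the test solution. Plates were incubated 18 h at 35 °C. The read-out was the diameter of the inhibition zone.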

Assay [11] has as its system Pseudomonas aeruginosa. The assay can be described thus: Antimicrobial activity against Pseudomonas aeruginosa ATCC 27853 at 10 mg/mL after 18 hrs by agar-well diffusion method. Summed up: as §4
The subject of assay [12] is Bacillus cereus. The assay can be described thus: Antimicrobial activity against Bacillus cereus 702 Roma at 10 mg/mL after 18 hrs by agar-well diffusion method. The essentials:
as §4

For assay [13], the system named is Candida tropicalis. The assay can be described thus: Antimicrobial activity against Candida tropicalis ATCC 13803 at 10 mg/mL after 18 hrs by agar-well diffusion method. The essentials: as §3
Assay [14] relates to Yersinia pseudotuberculosis. The assay can be described thus: Antimicrobial activity against Yersinia pseudotuberculosis ATCC 911 at 10 mg/mL after 18 hrs by agar-well diffusion method. Conditions: for zone of inhibition at 10000 µg/mL: ATCC 911, 18 h, read-out: IZ. The essentials: as §1
The test system of assay [15] is Staphylococcus aureus. The assay can be described thus: Antimicrobial activity against Staphylococcus aureus ATCC 25923 at 10 mg/mL after 18 hrs by agar-well diffusion method. The essentials: as §4
Assay [16] deals with Escherichia coli. The assay is described as follows: Antimicrobial activity against Escherichia coli ATCC 25922 at 10 mg/mL after 18 hrs by agar-well diffusion method. Conditions: for zone of inhibition at 10000 µg/mL: ATCC 25922, 18 h, read-out: IZ. Summed up:
as §4

The source made the active and inactive calls. The calls are words filed in the database; no cut-off is given here.

On to `CC1(C)S[C@@H]2[C@H](NC(=O)[C@H](N)c3ccccc3)C(=O)N2[C@H]1C(=O)O` [AMPICILLIN], for which the zone of inhibition at 10 µg/disc is 10 mm in the assay on Enterococcus faecalis [1]; 18 mm in the assay with Pseudomonas aeruginosa [2]; 18 mm in assay [3]; 10 mm in the assay on Escherichia coli [4]; 35 mm in the assay on Staphylococcus aureus [5]; 15 mm in the assay with Bacillus cereus [6].
Turning to `OC(Cn1cncn1)(Cn1cncn1)c1ccc(F)cc1F` [FLUCONAZOLE], the zone of inhibition at 5 µg/disc with Candida albicans [7] and in the assay with Candida tropicalis [8] was 25 mm each time.
With `CC(C)CSc1nnc(-c2ccncc2)n1-c1ccccc1`, the zone of inhibition at 10000 µg/mL came to 8 mm in the assay on Candida albicans [9] (ATCC 60193, 18 h, read-out: IZ); 30 mm in the assay with Enterococcus faecalis [10] (ATCC 29212, 18 h, read-out: IZ); 30 mm in the assay on Pseudomonas aeruginosa [11] (ATCC 27853, 18 h, read-out: IZ); 30 mm in the assay with Bacillus cereus [12] (read-out: IZ); 8 mm with Candida tropicalis [13] (ATCC 13803, 18 h, read-out: IZ); 30 mm in assay [14]. In addition, the zone of inhibition at 10000 µg/mL was determined as 25 mm in the assay on Staphylococcus aureus [15] (ATCC 25923, 18 h, read-out: IZ) and 25 mm with Escherichia coli [16].
Regarding `O=C(CSc1nnc(-c2ccncc2)n1-c1ccccc1)N/N=C/c1cccnc1`, the “inhibition zone (IZ)” value in the assay with Candida albicans [9], in the assay with Enterococcus faecalis [10], in the assay on Pseudomonas aeruginosa [11], in the assay on Bacillus cereus [12], with Candida tropicalis [13] and with Staphylococcus aureus [15] was “inactive” throughout. Also, the results for the zone of inhibition at 10000 µg/mL (in assay [14]; in the assay with Escherichia coli [16]) were 7 mm and 8 mm, respectively.
`O=C(CSc1nnc(-c2ccncc2)n1-c1ccccc1)N/N=C/c1ccc(O)c(O)c1`: the “inhibition zone (IZ)” value (in the assay on Candida albicans [9]; with Enterococcus faecalis [10]; in the assay on Pseudomonas aeruginosa [11]; with Bacillus cereus [12]; in the assay on Candida tropicalis [13]; in [14]) was “inactive” in each case. The “inhibition zone (IZ)” value in the assay on Staphylococcus aureus [15] and with Escherichia coli [16] was “inactive” each time.
In the case of `O=C(CSc1nnc(-c2ccncc2)n1-c1ccccc1)N/N=C/c1ccncc1`, the “inhibition zone (IZ)” value (with Candida albicans [9]; in the assay with Enterococcus faecalis [10]; in the assay on Pseudomonas aeruginosa [11]; in the assay with Bacillus cereus [12]; in the assay with Candida tropicalis [13]; in assay [14]) was “inactive” throughout. Further, the “inhibition zone (IZ)” value in the assay on Staphylococcus aureus [15] and in the assay with Escherichia coli [16] was “inactive” each time.
In the case of `NNC(=O)CSc1nnc(-c2ccncc2)n1-c1ccccc1`, the “inhibition zone (IZ)” value (in the assay with Candida albicans [9]; in the assay with Enterococcus faecalis [10]; in the assay with Pseudomonas aeruginosa [11]; with Bacillus cereus [12]; in the assay with Candida tropicalis [13]; in [14]) was “inactive” each time. In addition, the “inhibition zone (IZ)” value in the assay on Staphylococcus aureus [15] and in the assay with Escherichia coli [16] was “inactive” throughout.
